Screening results as filed in PubChem.
OXTR ag = human OXTR agonists, primary screen, fluorescence, CHO-OTR cells, Fluo-8 calcium | Oxytocin receptor (Homo sapiens), P30559 | Fluo-8 calcium fluorescence; normalized: DMSO 0%, oxytocin 100% | activation, % at 3 µM | 320,000 tested, 0.32% active | AID 2435, 2010;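 active means activation above the mean of all tested compounds plus 3 SD, cutoff set per screening run, cut at about 20% in these data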;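 further: peak over basal fluorescence ratio from a 100 s FLIPR kinetic read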
TRPML3 ag = human TRPML3 channel agonists, primary screen, cell-based, HEK293 TRPML3-YFP, Fluo-8 calcium fluorescence, 3 µM | 220,000 tested, 0.29% active | 100% = the carbachol control signal | activation, % at 3 µM | Mucolipin-3 (Homo sapiens), Q8TDD5 | AID 1448, 2008;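 active means activation above its plate's cutoff, the mean activation of the plate's test wells plus 3 SD, cut at about 12% in these data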;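 further: 0% = DMSO only wells and 100% = carbachol wells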
Target sequence (Q8TDD5 whole entry, looked up): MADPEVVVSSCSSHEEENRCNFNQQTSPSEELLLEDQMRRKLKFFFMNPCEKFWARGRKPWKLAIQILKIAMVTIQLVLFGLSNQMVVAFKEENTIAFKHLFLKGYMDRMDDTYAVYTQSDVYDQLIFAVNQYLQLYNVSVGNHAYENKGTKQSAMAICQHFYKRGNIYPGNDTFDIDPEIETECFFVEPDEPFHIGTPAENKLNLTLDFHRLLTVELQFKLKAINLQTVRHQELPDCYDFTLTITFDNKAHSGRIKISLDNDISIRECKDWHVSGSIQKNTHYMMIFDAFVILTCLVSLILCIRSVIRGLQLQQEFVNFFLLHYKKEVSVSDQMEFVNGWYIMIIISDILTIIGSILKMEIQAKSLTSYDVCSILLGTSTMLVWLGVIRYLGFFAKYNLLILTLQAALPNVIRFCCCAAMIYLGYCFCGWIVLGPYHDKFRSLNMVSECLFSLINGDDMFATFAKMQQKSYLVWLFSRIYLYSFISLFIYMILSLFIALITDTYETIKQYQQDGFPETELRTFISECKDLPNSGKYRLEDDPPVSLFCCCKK
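Test system – HEK293 line with stable expression of human TRPML3-YFP channel · Control set – carbachol 87 µM final as high control (100%), DMSO as low control (0%) · Signal – Fluo-8 calcium dye fluorescence, ex 470-495, em 515-575 nm · Incubation – 1-h 37 °C dye load, 5-s basal, 120-s post-compound reads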
V1aR counter = agonists of human V1a receptor, primary screen, counter-screen for OXTR agonist project, fluorescence, CHO-V1R cells | Vasopressin V1a receptor (Homo sapiens), P37288 | 320,000 tested, 0.25% active | AID 2797, 2010 | Fluo-8 calcium fluorescence, agonist mode; 0% DMSO, 100% 3 nM vasopressin | activation, % at 3 µM;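 active means activation above the mean activation of all tested compounds plus 3 SD, per screening run, cut at about 20% in these data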;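 further: signal is peak over basal fluorescence ratio across a 100 second FLIPR read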
OXTR potentiator = human OXTR potentiators, primary screen, fluorescence, CHO-OTR cells, Fluo-8 calcium. Oxytocin receptor (Homo sapiens), P30559. Fluo-8 calcium fluorescence, potentiator mode; 0% = oxytocin EC15, 100% = EC100. activation, % at 3 µM. 320,000 tested, 0.061% active. AID 2445, 2010;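 active means activation above that plate's cutoff, the mean activation of tested compounds plus 3 SD, cut at about 6.6% in these data, passing the limit was not always enough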;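 further: 100% uses oxytocin at 75 nM as the full agonist control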
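Assay system: CHO cell line stably expressing human OTR. Reagent: EC15 oxytocin agonist. Dosing: single dose, 3.0 µM nominal final compound concentration. Timing: compound 6 min at room temperature before oxytocin, 100 s read. Signal: kinetic Fluo-8 calcium fluorescence. Controls: oxytocin EC15 low and EC100 high.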
TRPN1 ag = zebrafish TRPN1 channel agonists, primary screen, cell-based, HEK293, calcium fluorescence; transient receptor potential cation channel N1 (TRPN1/NompC), Danio rerio; 220,000 tested, 0.18% active; HEK293 zebrafish TRPN1-YFP, Fluo-8 calcium fluorescence; 100% = response to 87 µM carbachol; activation, % at 3 µM;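 active means activation above its plate's cutoff, the mean activation of test wells on that plate plus 3 SD, cut at about 19% in these data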;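 further: 0% = DMSO alone and 100% = 87 µM carbachol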
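Material – zebrafish TRPN1-YFP in HEK293 cells · Doses – 3 µM single point · Schedule – dye 1 h 37 °C plus 30 min RT · Signal – Fluo-8 calcium fluorescence, excitation 470-495 nm, emission 515-575 nm · Read-out – % activation versus carbachol response · Control set – carbachol high, DMSO low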
OXTR ag confirm = human OXTR agonists, confirmation, fluorescence, CHO-OTR cells, triplicate | shares compounds with OXTR ag | 390 tested, 20% active | Fluo-8 calcium fluorescence, agonist | activation, % at 3 µM;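 active means mean activation above about 20% derived from the earlier single-dose screen, limit read from the data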;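 further: peak over minimum fluorescence ratio per well during a 100 second FLIPR read; 0% = DMSO alone and 100% = oxytocin high control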
V1R ag counter 3x = V1a receptor agonists, calcium signal, counter-screen for OXTR agonist project, triplicate, fluorescence, CHO-V1R cells; 390 tested, 10% active; shares compounds with OXTR ag; activation, % at 3 µM; Fluo-8 calcium fluorescence;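 active means mean activation over triplicate exceeds the hit threshold set in the earlier primary screen, cut at about 20% in these data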;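 further: peak over basal fluorescence ratio within a 100 second read; 0% = DMSO alone and 100% = 3 nM vasopressin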
The depositor's hits bear a star; . = no result shown. The list is not random: actives were taken first. Their share in the collection is about 0.55%.

SMILES | OXTR ag | TRPML3 ag | V1aR counter | OXTR potentiator | TRPN1 ag | OXTR ag confirm | V1R ag counter 3x
COc1ccc(CNCCC(c2ccccc2)c2ccc3c(c2)OCO3)cc1 (centres undefined) | 22* | 0 | 16 | -10 | -1 | 16 | 14
OCC[C@H]1C[C@H](O)[C@@H](O)[C@]2(Cc3ccccc3O2)O1 | 2 | . | 2 | 0 | . | . | .
COc1ccc(S(=O)(=O)N(n2c(C)nnc2-n2nc(C)cc2C)S(=O)(=O)c2ccc(OC)cc2)cc1 | 21* | 0 | 0 | -15 | 2 | 1 | 1
Cc1cc(OCCOCCNCc2ccccc2)ccc1C(C)C | 22* | . | 11 | -15 | . | 3 | 1
NC(=O)C1CCN(C(=O)COc2ccc3c(c2)oc(=O)c2ccccc23)CC1 | 0 | . | 0 | -2 | . | . | .
O=[N+]([O-])c1cc(S(=O)(=O)N2CCCCC2)ccc1NCc1cccc(Cl)c1 | 0 | 0 | 1 | -7 | 0 | . | .
Cc1cc(SCC(=O)OCC(=O)N(C)C2CCS(=O)(=O)C2)c(C)cc1Br (centres undefined) | 21* | . | 13 | -18 | . | 4 | 6
CSc1ccc2c(c1)C(N1CCN(C)CC1)Cc1ccc(F)cc1S2 (centres undefined) | 26* | . | 10 | -8 | . | 4 | 1
Cc1ccnc(NC(=O)c2ccc(Cl)c(NC(=O)c3ccccc3C)c2)c1 | -3 | . | -1 | -2 | . | . | .
CCCCc1c(C(=O)O)cc(OC)cc1C(=O)O | 0 | 1 | 0 | -11 | 1 | . | .
Cn1c(N)c(C(=O)COC(=O)c2ccc(Br)o2)c(=O)n(C)c1=O | 2 | 0 | 1 | -14 | 1 | . | .
COc1ccc(NS(=O)(=O)c2ccc(C(=O)N3CCN(c4ccc(F)cc4)CC3)cc2)cc1 | 22* | . | 16 | -14 | . | 16 | 15
Cc1ccc(Oc2ccc(NC(=O)C3=CC=CN4CCS(=O)(=O)N=C34)cc2)cc1 | 24* | . | 7 | -12 | . | 9 | 2
Cc1ccccc1-c1cc(C(=O)Nc2sc(C(=O)OC(C)C)c(C)c2C#N)c2ccccc2n1 | 21* | 2 | 13 | -11 | 2 | 14 | 13
CC(=O)n1cc([C@H]2C=C(C(N)=O)O[C@@H](OCc3ccc(CO)cc3)C2)c2ccccc21 | 20* | . | 17 | -16 | . | 19 | 13
O=C(Nc1ccc(S(=O)(=O)N2CCCCC2)cc1)c1ccc(CN2CCOCC2)cc1 | 20* | 6 | 17 | -12 | 12 | 7 | 9
O=C(O)c1ccc(N2C(=O)c3cccnc3C2=O)cc1 | 0 | 0 | 0 | -2 | 2 | . | .
O=C(CN1C(=O)C2(OCCO2)c2ccccc21)c1ccc(Cl)cc1 | -1 | 0 | 6 | -2 | -1 | . | .
CCOC(=O)Cn1c(=O)oc2cc(S(=O)(=O)NCCc3ccc(C)cc3)ccc21 | 13 | 2 | 10 | -10 | 4 | . | .
Cc1c(NC(=O)COC(=O)CCc2c[nH]c3ccccc23)c(=O)n(-c2ccccc2)n1C | 1 | . | 0 | -7 | . | . | .
COc1ccc(Cc2nnc(NC(=O)Nc3ccc(C)cc3)s2)cc1OC | -1 | . | 1 | -7 | . | . | .
Cc1ccc(SC/C(O)=C(\C#N)c2nc3ccccc3s2)cc1 | 11 | 1 | 8 | -30 | 1 | . | .
CCOc1ccccc1N1CCN(C(=O)CNC(=O)c2ccccc2F)CC1 | 0 | . | 0 | 0 | . | . | .
O=S1(=O)CCN2C(c3ccco3)=CSC2=N1 | 1 | 1 | 0 | -17 | 2 | . | .
N#CCCn1nc(-c2ccc(Cl)cc2)cc1Nc1ccccc1NC(=O)C(F)(F)F | 24* | 1 | 18 | -21 | 4 | 4 | 3
SMILES | OXTR ag | TRPML3 ag | V1aR counter | OXTR potentiator | TRPN1 ag | OXTR ag confirm | V1R ag counter 3x
CCN(CC)c1ccc(C(=O)O)cc1 | 0 | 0 | 1 | -9 | 0 | . | .
O=c1c2ccccc2ncn1-c1ccc([N+](=O)[O-])cc1[N+](=O)[O-] | 21* | . | 15 | -16 | . | 0 | 1
O=C(Nc1cccc([N+](=O)[O-])c1)c1cc2ccccc2cc1O | 25* | 17* | 14 | -9 | 27* | 16 | 13
COc1ccc(C(=O)CSc2nnc(CNc3ccc(C)cc3C)o2)cc1 | 25* | 1 | 11 | -22 | -1 | 2 | 3
CN(/N=C/c1ccc(-c2ccc([N+](=O)[O-])cc2)o1)c1ccccc1 | 23* | . | 18 | -15 | . | 96* | 100*
CC(C)c1c(C(=O)N/N=C/c2cccs2)nnn1-c1nonc1N | 20* | . | 14 | -8 | . | 8 | 10
CSc1cccc(NS(=O)(=O)c2ccc3c(c2)CCN3C(C)=O)c1 | 20* | . | 17 | -23 | . | 11 | 10
COc1ccc(C2SCCN2C(=S)Nc2cccc(Cl)c2)cc1 (centres undefined) | 23* | 1 | 14 | -21 | 2 | 30* | 18
CC(N)=Nc1ccc([N+](=O)[O-])cc1 | 1 | 0 | 0 | -4 | 1 | . | .
Cc1onc(-c2ccccc2)c1C(=O)NNC(=O)c1ccccc1 | -1 | . | 0 | -1 | . | . | .
O=C(CCc1cn(Cc2ccc(F)cc2)c2ccccc12)N1CCOCC1 | 20* | . | 5 | -24 | . | -1 | 0
O=Cc1[nH]c2ccccc2c1N(C(=O)CCl)c1ccc([N+](=O)[O-])cc1 | 21* | 3 | 11 | -18 | 5 | 16 | 11
O=C(Nc1cccc(F)c1)Nc1cccc(Cl)c1 | 20* | . | 13 | -25 | . | 5 | 6
Cc1ccc(S(=O)(=O)N(C)c2c(C)ccc(S(=O)(=O)N3CCN(C)CC3)c2C)cc1 | 0 | 8 | 0 | -8 | -1 | . | .
COc1cc2[nH]c(=O)n(CCC(=O)N3CCC(N4CCCCC4)CC3)c(=O)c2cc1OC | 0 | 0 | 1 | 2 | 0 | . | .
CC(=O)Nc1ccc(/C(C)=N/Nc2nc(Nc3cccc4ccccc34)nc(N3CCOCC3)n2)cc1 | 25* | 5 | 12 | -13 | 9 | 0 | 0
C=CCN1C=CC(=CC=C(C#N)C#N)C=C1 | 23* | 1 | 19 | -6 | 3 | 25* | 30*
